Reference: ChEMBL document CHEMBL1141626, “Thiosemicarbazones active against Clostridium difficile” (2008)
In brackets after ≈: the same amount, converted by molar mass.

What was measured:
Type in all cases: functional
Staphylococcus aureus [1] = test: Antimicrobial activity against Staphylococcus aureus H1 after 24 hrs
Outline: (§1)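 MIC by dilution in nutrient broth. Anaerobic organisms were incubated in an anaerobic cabinet. Controls were the same organisms incubated without test compound.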

Clostridioides difficile [2] = test: Antimicrobial activity against Clostridium difficile Z173 after 48 hrs
Outline: (§2)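 Anaerobes incubated in an anaerobic cabinet for broth MIC determination. Drug-free incubations of the same organisms served as controls. Value is the minimum inhibitory concentration.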

Clostridioides difficile [3] = test: Antimicrobial activity against Clostridium difficile Z161 after 48 hrs; outline: as §2
[4] = test system: Staphylococcus epidermidis; test: Antimicrobial activity against Staphylococcus epidermidis 4 after 24 hrs; outline: as §1
Clostridioides difficile [5] = test: Antimicrobial activity against Clostridium difficile Z66 after 48 hrs; outline: as §2
Staphylococcus aureus [6] = test: Antimicrobial activity against methicillin-resistant Staphylococcus aureus B1 after 24 hrs; outline: as §1
[7] = test system: Staphylococcus epidermidis; test: Antimicrobial activity against Staphylococcus epidermidis NCTC 11047 after 24 hrs; conditions: NCTC 11047, 24 h; outline: as §1
Cutibacterium acnes [8] = test: Antimicrobial activity against Propionibacterium acnes B5 after 48 hrs; outline: as §2
Clostridioides difficile [9] = test: Antimicrobial activity against Clostridium difficile Z172 after 48 hrs; outline: as §2
Clostridioides difficile [10] = test: Antimicrobial activity against Clostridium difficile Z179 after 48 hrs; outline: as §2
Cutibacterium acnes [11] = test: Antimicrobial activity against Propionibacterium acnes D3 after 48 hrs; outline: as §1
[12] = test system: Staphylococcus epidermidis; test: Antimicrobial activity against Staphylococcus epidermidis 8A after 24 hrs; outline: as §1
Acinetobacter sp. [13] = test: Antimicrobial activity against Acinetobacter sp.1
Acinetobacter sp. [14] = test: Antimicrobial activity against Acinetobacter sp.3
Acinetobacter sp. [15] = test: Antimicrobial activity against Acinetobacter sp.2
Staphylococcus aureus [16] = test: Antimicrobial activity against epidemic methicillin-resistant Staphylococcus aureus 15 after 24 hrs; outline: as §1
Clostridioides difficile [17] = test: Antimicrobial activity against Clostridium difficile Z160 after 48 hrs; outline: as §2
Clostridioides difficile [18] = test: Antimicrobial activity against Clostridium difficile O27 after 48 hrs; outline: as §2
Staphylococcus aureus [19] = test: Antimicrobial activity against methicillin-sensitive Staphylococcus aureus A2 after 24 hrs; outline: as §1
Candida albicans = test: Antimicrobial activity against Candida albicans 1009116
Clostridioides difficile [20] = test: Antimicrobial activity against Clostridium difficile Z176 after 48 hrs; outline: as §2
Staphylococcus aureus [21] = test: Antimicrobial activity against methicillin-resistant Staphylococcus aureus B3 after 24 hrs; outline: as §1
Clostridioides difficile [22] = test: Antimicrobial activity against Clostridium difficile Z158 after 48 hrs; outline: as §2
Cutibacterium acnes [23] = test: Antimicrobial activity against Propionibacterium acnes B3 after 24 hrs
Clostridioides difficile [24] = test: Antimicrobial activity against Clostridium difficile Z166 after 48 hrs; outline: as §2
Staphylococcus aureus [25] = test: Antimicrobial activity against Staphylococcus aureus K1 after 24 hrs; outline: as §1
Clostridioides difficile [26] = test: Antimicrobial activity against Clostridium difficile Z177 after 48 hrs; outline: as §2
Staphylococcus aureus [27] = test: Antimicrobial activity against Staphylococcus aureus T1 after 24 hrs; outline: as §1
Clostridioides difficile [28] = test: Antimicrobial activity against Clostridium difficile Z175 after 48 hrs; outline: as §2
Staphylococcus aureus [29] = test: Antimicrobial activity against methicillin-resistant Staphylococcus aureus D1 after 24 hrs; outline: as §1
[30] = test system: Staphylococcus epidermidis; test: Antimicrobial activity against Staphylococcus epidermidis 7A after 24 hrs; outline: as §1
Clostridioides difficile [31] = test: Antimicrobial activity against Clostridium difficile Z164 after 48 hrs; outline: as §2
Clostridioides difficile [32] = test: Antimicrobial activity against Clostridium difficile Z251 after 48 hrs; outline: as §2
Clostridioides difficile [33] = test: Antimicrobial activity against Clostridium difficile Z21 after 48 hrs; outline: as §2
Acinetobacter sp. [34] = test: Antimicrobial activity against Acinetobacter sp.4
Clostridioides difficile [35] = test: Antimicrobial activity against Clostridium difficile Z1591 after 48 hrs; outline: as §2
[36] = test system: Staphylococcus epidermidis; test: Antimicrobial activity against Staphylococcus epidermidis 10 after 24 hrs; outline: as §1
[37] = test system: Staphylococcus epidermidis; test: Antimicrobial activity against Staphylococcus epidermidis 11 after 24 hrs; outline: as §1
Staphylococcus aureus [38] = test: Antimicrobial activity against Staphylococcus aureus ATCC 6538 after 24 hrs; conditions: ATCC 6538, 24 h; outline: as §1

Compound `CCNC(=S)N/N=C/C=C/c1ccc([N+](=O)[O-])o1` has an MIC (Staphylococcus aureus [1]) of 16 µg/mL (≈ 59.6 µM), an MIC (Clostridioides difficile [2]) of 8 µg/mL (≈ 29.8 µM) and an MIC (Clostridioides difficile [3]) of 0.5 µg/mL (≈ 1.86 µM). It also gave an MIC [4] of 4 µg/mL (≈ 14.9 µM), an MIC (Clostridioides difficile [5]) of 4 µg/mL (≈ 14.9 µM) and an MIC (Staphylococcus aureus [6]) of 4 µg/mL (≈ 14.9 µM). For the same compound, the MIC [7] was 4 µg/mL (≈ 14.9 µM), the MIC (Cutibacterium acnes [8]) was 8 µg/mL (≈ 29.8 µM) and the MIC (Clostridioides difficile [9]) was 4 µg/mL (≈ 14.9 µM). It also gave an MIC (Clostridioides difficile [10]) of 2 µg/mL (≈ 7.45 µM), an MIC (Cutibacterium acnes [11]) of 4 µg/mL (≈ 14.9 µM) and an MIC [12] of 2 µg/mL (≈ 7.45 µM). It also gave an MIC (Acinetobacter sp. [13]) of 128 µg/mL (≈ 477 µM), an MIC (Acinetobacter sp. [14]) of 128 µg/mL (≈ 477 µM) and an MIC (Acinetobacter sp. [15]) of 128 µg/mL (≈ 477 µM). The MIC (Staphylococcus aureus [16]) was 4 µg/mL (≈ 14.9 µM), the MIC (Clostridioides difficile [17]) was 8 µg/mL (≈ 29.8 µM) and the MIC (Clostridioides difficile [18]) was 8 µg/mL (≈ 29.8 µM). The MIC (Staphylococcus aureus [19]) was 4 µg/mL (≈ 14.9 µM), the MIC (Candida albicans) was 128 µg/mL (≈ 477 µM) and the MIC (Clostridioides difficile [20]) was 2 µg/mL (≈ 7.45 µM). It also gave an MIC (Staphylococcus aureus [21]) of 4 µg/mL (≈ 14.9 µM), an MIC (Clostridioides difficile [22]) of 2 µg/mL (≈ 7.45 µM) and an MIC (Cutibacterium acnes [23]) of 8 µg/mL (≈ 29.8 µM). For the same compound, the MIC (Clostridioides difficile [24]) was 2 µg/mL (≈ 7.45 µM), the MIC (Staphylococcus aureus [25]) was 4 µg/mL (≈ 14.9 µM) and the MIC (Clostridioides difficile [26]) was 2 µg/mL (≈ 7.45 µM). For the same compound, the MIC (Staphylococcus aureus [27]) was 4 µg/mL (≈ 14.9 µM), the MIC (Clostridioides difficile [28]) was 0.5 µg/mL (≈ 1.86 µM) and the MIC (Staphylococcus aureus [29]) was 4 µg/mL (≈ 14.9 µM). For the same compound, the MIC [30] was 2 µg/mL (≈ 7.45 µM), the MIC (Clostridioides difficile [31]) was 1 µg/mL (≈ 3.73 µM) and the MIC (Clostridioides difficile [32]) was 1 µg/mL (≈ 3.73 µM). The MIC (Clostridioides difficile [33]) was 16 µg/mL (≈ 59.6 µM), the MIC (Acinetobacter sp. [34]) was 128 µg/mL (≈ 477 µM) and the MIC (Clostridioides difficile [35]) was 1 µg/mL (≈ 3.73 µM). For the same compound, the MIC [36] was 4 µg/mL (≈ 14.9 µM), the MIC [37] was 1 µg/mL (≈ 3.73 µM) and the MIC (Staphylococcus aureus [38]) was 4 µg/mL (≈ 14.9 µM).
